Screening data deposited in PubChem by The Scripps Research Institute Molecular Screening Center.
CHRM1 antagonist: antagonists of human M1 muscarinic receptor; P11229; CHO-K1 hM1, Fluo-8 calcium fluorescence, ACh EC80 antagonist; inhibition, % at 3 µM; 360,000 compounds, 1.3% hits; AID 588852;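 active = percent inhibition above its own plate's cutoff, namely the mean of that plate's compound wells plus 3 SD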;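 also: peak over basal fluorescence ratio during 140 s after agonist addition; 0% = ACh EC80 plus DMSO and 100% = DMSO alone without agonist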
Target sequence (P11229 whole entry, looked up): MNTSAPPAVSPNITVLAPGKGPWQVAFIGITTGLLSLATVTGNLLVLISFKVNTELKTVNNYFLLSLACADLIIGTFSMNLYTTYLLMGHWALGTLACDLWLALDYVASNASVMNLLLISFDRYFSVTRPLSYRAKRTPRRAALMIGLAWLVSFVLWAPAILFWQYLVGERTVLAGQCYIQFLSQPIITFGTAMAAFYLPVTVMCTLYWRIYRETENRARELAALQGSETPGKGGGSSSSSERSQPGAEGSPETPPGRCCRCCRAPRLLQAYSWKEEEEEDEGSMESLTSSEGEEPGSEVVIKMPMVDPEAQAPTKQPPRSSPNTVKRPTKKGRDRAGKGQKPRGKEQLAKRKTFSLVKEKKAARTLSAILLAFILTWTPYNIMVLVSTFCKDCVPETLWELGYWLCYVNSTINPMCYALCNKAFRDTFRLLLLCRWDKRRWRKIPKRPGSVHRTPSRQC
M5 PAM: potentiates acetylcholine response at human M5 receptor; P08912; CHO-K1 hM5, Fluo-8 calcium, ACh EC20 PAM; 0% = ACh EC20, 100% = ACh EC100; activation, % at 3 µM; 360,000 compounds, 0.3% hits; AID 624038;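 active = activation above the run cutoff, the mean activation of all test compounds plus 3 SD, cut at about 18% in these data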
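Probe or stimulus: acetylcholine, EC20 level; Assay system: human M5 receptor in CHO-K1 cells; Schedule: compound preincubation 140 s before EC20 acetylcholine addition; Technique: intracellular calcium via Fluo-8 fluorescence; Dosing: single-point, 3 µM nominal; Read-out basis: percent activation from peak-over-basal fluorescence ratio, scaled EC20-to-EC100 acetylcholine; Repeats: one well per compound, no replicates.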
M1 PAM: positive allosteric modulators of human M1 muscarinic receptor; CHO-K1 hM1, Fluo-8 calcium fluorescence, ACh EC20; 0% = ACh EC20, 100% = maximal ACh; P11229; 360,000 compounds, 0.088% hits; activation, % at 3 µM; AID 588819; in the data active = activation above about 19%, passing the limit was not always enough
CHRM1 agonist: activates human CHRM1 receptor; 360,000 compounds, 0.33% hits; CHO-K1 hM1, Fluo-8 calcium fluorescence, agonist mode; 0% DMSO, 100% acetylcholine EC100; activation, % at 3 µM; P11229;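 active = activation above the run's mean compound activation plus 3 SD, cut at about 16% in these data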;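 also: peak over basal fluorescence ratio within a 140 s kinetic read after compound addition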
M5 ag: CHRM5 agonism in calcium assay; AID 624037; activation, % at 3 µM; P08912; CHO-K1 hM5 cells, Fluo-8 calcium fluorescence; 0% DMSO wells, 100% maximal acetylcholine response; 360,000 compounds, 0.19% hits;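 active = activation above the run's mean over test compounds plus 3 SD, cut at about 23% in these data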;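 also: signal is peak over basal fluorescence ratio across the kinetic read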
M5 antag: blocks acetylcholine activation of human M5 receptor; 360,000 compounds, 0.59% hits; CHO-hM5 cells, Fluo-8 calcium fluorescence, ACh EC80; P08912; inhibition, % at 3 µM;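 active = inhibition above a per-plate cutoff, the mean of that plate's test compounds plus 3 SD, cut at about 27% in these data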;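 also: 0% = acetylcholine EC80 with DMSO and 100% = DMSO without agonist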
Starred values were filed as active, the others as inactive; nt = not tested or not shown; ! = a repeat was not active. Most compounds without a hit are left out; they make up all but 2% or so of the library.

SMILES	CHRM1 antagonist	M5 PAM	M1 PAM	CHRM1 agonist	M5 ag	M5 antag
CCNC(=O)C1CCCN(C(=O)c2cc(F)cc(F)c2)CC1 (centres undefined)	-11.3	4.4	3.0	-2.2	-0.5	-5.5
Cc1ccc2c(c1)nnn2C1CCN(S(=O)(=O)c2ccc(C(=O)O)cc2)CC1	5.0	-8.8	2.6	-3.7	-1.0	5.7
CCOC(=O)/C(=C\c1ccccc1)NC(=O)c1ccccc1	-22.8	18.7*	15.9	1.4	3.8	-18.5
CC(C)(C)c1ccc(CC(=O)N2CCC2(C)C(=O)NCc2cccs2)cc1 (centres undefined)	-15.8	-3.3	-0.1	1.2	1.9	4.2
CCC(=O)c1ccc(OCC(=O)Nc2nc(-c3cccnc3)cs2)cc1	26.9*	-24.3	-9.8	-1.2	5.1	13.6
O=[N+]([O-])c1ccc(CS(=O)(=O)c2ccc(Cl)cc2)cc1	40.9*	-2.2	-2.0	-7.5	-7.8	1.9
Clc1ccc(SCCOCCN2CCCCC2)cc1	27.5*	-0.9	-22.2	-10.9	-7.0	-2.2
O=C(N[C@@H]1CC[C@@H](CCNS(=O)(=O)c2ccc(Cl)cc2)O[C@@H]1CO)c1cccnc1	nt	-5.5	nt	nt	-1.3	3.3
COc1ccccc1CNc1ccc([N+](=O)[O-])cc1C	16.5	-15.4	-19.6	-8.8	-4.9	32.8*
C[C@@]12C(=O)Nc3ccc(F)cc3C(=O)N1[C@H]1c3ccccc3OC[C@@H]1[C@@H]2c1ccccc1	89.1*	-39.2	-37.1	-6.7	-9.6	56.8*
Cc1c(NC(=O)c2ccc(S(=O)(=O)Nc3ccccc3F)cc2)c(=O)n(-c2ccccc2)n1C	34.8*	-0.6	-22.0	-5.6	-7.3	11.5
CN(C(=O)CSc1nc2ccccc2c(=O)n1C)C1CCS(=O)(=O)C1 (centres undefined)	-14.3	1.2	7.4	5.8	1.1	11.3
COc1cccc(C2CC(OCCF)=CC(=O)O2)c1 (centres undefined)	nt	6.5	nt	nt	3.2	-7.1
COc1cc(-c2cc(NC=O)c3ncc(-c4cccc(C(F)(F)F)c4)n3c2)cc(OC)c1OC	-6.3	-0.1	13.8	1.2	0.1	4.5
O=C(CCN1C(=O)/C(=C/c2ccccc2F)SC1=S)NCCc1ccc(O)cc1	32.0*	-5.5	-12.2	3.3	7.7	1.2
Cc1nnc(Cc2ccccc2)c2n[nH]c(C)c12	-5.0	-2.2	4.5	0.4	-0.1	4.3
COc1cccc(Oc2ccc(N)cn2)c1	14.8	-0.3	-5.6	-4.7	-1.8	0.9
CCOc1ccc(NC(=O)CN2C(=O)S/C(=C/c3cccn3C)C2=O)cc1	-6.7	-16.0	2.4	-1.1	-3.6	27.9*
CC1(C(=O)NCC2CCOCC2)Cc2c(-c3cccc(C(F)(F)F)c3)ccnc2O1 (centres undefined)	-3.8	-3.5	2.8	-5.3	-1.5	-2.4
CCN(CC)CCNC(=O)c1ccc(NC(=O)c2ccc(S(=O)(=O)N(C)c3ccccc3OC)cc2)cc1	41.3*	-3.1	-20.8	-7.8	-10.7	6.7
CCN(CC)CCOC(=O)C1(c2ccccc2)CCOCC1	7.8	-17.5	-22.6	-7.0	-10.7	-4.6
CCOC(=O)Cc1nnc(NC(=O)CSc2ccc(C)cc2)s1	-8.4	-2.8	10.1	18.5*	14.8	-0.8
CN(C)CCOC(C)(c1ccccc1)c1ccccn1 (centres undefined)	39.8	-14.9	-25.1	-8.8	-1.7	7.9
O=C(O)CCn1ccc2cc(S(=O)(=O)N3CCCCCC3)ccc21	-8.1	19.0*	8.7	1.1	-1.0	-9.8
Cc1cc2cc(CNC(=O)c3ccc(S(=O)(=O)N(C)C)cc3)ccc2n1C	30.1*	-4.3	-26.1	-11.9	-0.9	1.6
SMILES	CHRM1 antagonist	M5 PAM	M1 PAM	CHRM1 agonist	M5 ag	M5 antag
Cc1cc(Cl)ccc1OCC(O)CNCCc1ccc(S(N)(=O)=O)cc1 (centres undefined)	43.1*	-6.6	-15.6	0.1	-6.8	14.7
CC1CCN(C(C)C(=O)Nc2ccc(S(=O)(=O)N3CCCC3)cc2)CC1 (centres undefined)	100.6*	-38.3	-30.4	-8.6	-10.1	14.1
O=S(=O)(Nc1ncn[nH]1)c1ccc2ccccc2c1	4.0	-13.8	0.2	-1.0	-7.5	-1.3
CSc1ccc(CN2CCC(Cc3ccccc3)CC2)cc1	49.5*	-14.6	-28.9	-9.2	-24.8	1.0
COc1cc(C(=O)NC(=S)Nc2ccc3c(c2)OCO3)cc(OC)c1OC	-5.8	-1.9	4.5	-4.1	0.1	5.9
COc1ccc(CCNc2nc(C)nc3c2oc2ccccc23)cc1OC	30.2	-20.7	-12.6	5.2	7.4	32.5*
O=C(CCOc1cccc(Br)c1)Nc1ccc(F)c(S(=O)(=O)N2CCOCC2)c1	10.6	-12.4	-6.8	2.5	2.1	2.1
COc1cc(/C=N/NC(=O)c2ccc(CN3c4cccc5cccc(c45)S3(=O)=O)cc2)cc(OC)c1O	4.8	-5.7	1.4	4.5	-2.0	9.6
Cc1c(NC(=O)Nc2cc(Cl)ccc2Cl)c(=O)n(-c2ccccc2)n1C	4.9	-8.5	2.5	0.9	-6.1	29.0*
Cc1ccc[n+](CC(=O)c2ccc(Br)cc2)c1	-3.8	-0.1	1.7	-9.9	0.6	7.8
CCC(C(=O)NCCC(C)C)n1ccc2cc(S(=O)(=O)N3CCCCC3)ccc21 (centres undefined)	44.7*	-11.6	-20.3	1.1	0.2	33.8*
O=C(Nc1ccccc1)Nc1cc([N+](=O)[O-])ccc1F	11.6	-14.3	-9.1	1.5	6.2	4.5
COc1cccc(-c2c(C(=O)N/N=C/c3ccco3)nnn2-c2nonc2N)c1	-4.2	4.0	10.4	35.4*	16.6	2.7
COc1cccc(OC)c1C(=O)Nc1ccc(N2CCCC2)cc1	30.5*	-3.7	-18.6	-7.3	-4.6	6.2
CCN(C1CCCCC1)S(=O)(=O)c1ccc(S(=O)(=O)NCc2ccncc2)cc1	35.3*	-25.8	-21.9	-1.0	11.3	29.1*
Cc1ccc(NC(=O)Cn2nnc(C(=O)NCc3ccc4c(c3)OCO4)c2N)cc1	-14.7	18.1*	20.1	4.3	1.3	-17.8
COC(=O)C1=CN(c2ccc(F)cc2)C(N)=C(C#N)C1c1cccc(OC)c1OC (centres undefined)	nt	-8.0	nt	nt	0.3	9.5
